Only some compounds are listed: those with a hit (about 1.8% of all), similar ones and a draw of the others.
procasp7 counter = activates human procaspase-7, counter-screen for procaspase-3 activators. P55210. recombinant procaspase-7, Ac-DEVD-pNA absorbance 405 nm; D23A/D198A/D206A triple mutant, cannot self-cleave; scale: DMSO 0, 5 µM enzyme 100. activation, % at 8.5 µM. 0.093% of 330,000 active;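 active means percent activation above the screen-wide mean plus 3 SD, cut at about 25% in these data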
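System: Uncleavable procaspase-7 mutant enzyme; Amount: 2 µM procaspase-7 mutant as dispensed; Schedule: 1 h compound preincubation, 2 h substrate cleavage, 25 °C; Measured by: 405 nm absorbance of p-nitroaniline; Evaluation: percent activation from buffer-corrected 0–120 min absorbance change; Control set: low DMSO alone, high DMSO plus 5 µM PC-7.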
ZTA counter = ZTA (EBV) inhibition in EBNA-1 counter-screen | P03206 | ZTA-DNA binding, fluorescence polarization | inhibition, % at 11 µM | 0.15% of 320,000 active | AID 2234; in the data active means inhibition above about 33%
procasp3 activ = activators of human procaspase-3. 0.11% of 330,000 active. activation, % at 8.5 µM. P42574. recombinant procaspase-3 D3A, Ac-DEVD-pNA absorbance 405 nm. AID 463141;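 active means activation above the mean of all tested compounds plus 3 SD, cut at about 21% in these data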;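 further: 0% = DMSO alone and 100% = DMSO wells spiked with extra 5 µM PC-3 D3A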
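System: Procaspase-3 D3A mutant. Medium: Zinc-free 300 mM NaCl, 50 mM HEPES, 0.01% Triton X-100. Schedule: 1 h preincubation plus 2 h reaction at 25 °C. Measured by: 405 nm absorbance of p-nitroaniline, reads at 0 and 120 min. Read-out: percent activation relative to control range.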
Apaf1 inhib = human Apaf-1 inhibition | reconstituted apoptosome caspase-3 activity, DEVD-Rh110 fluorescence | inhibition, % at 20 µM | 0.71% of 330,000 active | AID 489030; active means inhibition of at least 40% at 20 µM;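 further: plate controls were DMSO wells for no effect and DEVD-CHO caspase inhibitor wells for full effect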
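detection = Rh110 fluorescence intensity | test system = biochemical Apaf-1 apoptosome reconstitution | also added = cytochrome c and DEVD-Rh110 substrate | schedule = 30 min plus 50 min, RT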
EBNA-1 inhibitor = blocks EBNA-1 binding to DNA; AID 1950; EBNA-1 DNA binding, fluorescence polarization; 0.34% of 300,000 active; inhibition, % at 14.8 µM; in the data active means inhibition above about 28%
GSTO1 counter = blocks human GSTO1 in RBBP9 counter-screen. P78417. recombinant GSTO1, activity-based probe fluorescence polarization. inhibition, % at 5.96 µM. 1.1% of 300,000 active. AID 1974;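 active means inhibition above the campaign mean inhibition plus 3 SD, cut at about 35% in these data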;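 further: 0% = GSTO1-1 with DMSO and 100% = wells lacking GSTO1-1 enzyme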
Target sequence (P78417 whole entry, looked up): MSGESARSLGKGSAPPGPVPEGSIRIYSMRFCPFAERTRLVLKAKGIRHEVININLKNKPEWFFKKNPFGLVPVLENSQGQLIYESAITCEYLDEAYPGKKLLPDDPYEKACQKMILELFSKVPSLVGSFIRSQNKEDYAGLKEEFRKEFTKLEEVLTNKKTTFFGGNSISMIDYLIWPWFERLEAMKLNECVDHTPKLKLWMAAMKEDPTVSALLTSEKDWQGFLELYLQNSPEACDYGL
GSTO1 confirm = GSTO1 (human) inhibition, confirmation. 54% of 2,400 active. shares compounds with GSTO1 counter. inhibition, % at 5.96 µM. recombinant GSTO1, probe fluorescence polarization;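 active means inhibition above the primary screen's cutoff, its mean inhibition plus 3 SD, cut at about 35% in these data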;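 further: loss of polarization as inhibitors block binding of rhodamine sulfonate ester activity probe; 0% = GSTO1 with DMSO and 100% = wells lacking GSTO1 enzyme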
GSTO1 recomb ABPP = GSTO1 (human) inhibition by gel ABPP | shares compounds with GSTO1 counter | recombinant GSTO1, gel ABPP SE-Rh probe fluorescence | inhibition, % at 1 µM | 30% of 130 active | AID 463110;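 active means inhibition of the enzyme GSTO1 above about 75%, limit read from the data; inactive means inhibition below that limit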
* = called active by the depositor; . = no result shown.

SMILES	procasp7 counter	ZTA counter	procasp3 activ	Apaf1 inhib	EBNA-1 inhibitor	GSTO1 counter	GSTO1 confirm	others
Cc1c(CCO)c(=O)n2c([nH]c3ccccc32)c1C#N	0	2	7	24	3	-6	.
COC(=O)c1ccc(COC(=O)[C@@H]2CC(O)CN2S(=O)(=O)c2ccccc2[N+](=O)[O-])cc1 (some centres not stated)	6	-10	-7	2	-2	-1	.
N#C/C(N=Nc1ccccc1O)=N\Nc1ccccc1O	-20	-14	-7	6	11	87*	68*
O=C(NCCC1CCCCN1S(=O)(=O)c1ccccc1)C(=O)NC1CC1 (configuration not stated)	8	6	-5	-3	1	-1	.
Cc1sc(NC(=O)CCl)c(C(=O)c2ccccc2)c1C	-2	-14	-9	24	5	74*	97*
Cc1ccc(NC(=O)/C(C#N)=C(\N)C(Cl)(Cl)Cl)nc1	-6	-15	-6	3	-8	47*	76*
O=C(N/N=C/c1cccc(F)c1)c1cc(-c2ccco2)nc2ccccc12	-26	-4	-16	30	10	41*	25
Cc1ccc(NC(=O)C(=O)Nc2ccc(C)cn2)nc1	2	2	-1	-23	-4	3	.
Cc1ccc(C)c(Sc2ccc(NC(=O)CCl)cc2)c1	-6	-6	6	16	1	75*	82*
COc1ccc(-c2cc(C(F)F)n3ncc(C(=O)N4CCCCC4)c3n2)cc1	12	-18	-1	17	-15	0	.
Cc1cccc(N/N=C/c2ccc(O)c(O)c2O)c1	-29	-7	-12	8	-2	56*	23
O=C(CCl)N1CCN(S(=O)(=O)c2ccc3ccccc3c2)CC1	-11	13	3	8	14	87*	94*	GSTO1 recomb ABPP=88*
COc1cccc(OCCNS(=O)(=O)c2ccccc2[N+](=O)[O-])c1	0	.	4	3	.	.	.
CC1=C(C(=O)N2CCOCC2)C(c2ccc(O)cc2)NC(=S)N1 (configuration not stated)	5	1	7	1	9	0	.
O=C1CC(N(O)c2ccccc2)C(=O)N1c1ccc(Cl)c(Cl)c1 (configuration not stated)	-11	-20	-18	14	-1	63*	5
O=C(Nc1ccc2oc(-c3ccncc3)nc2c1)c1ccccc1F	17	-2	3	13	0	7	.
O=S(=O)(c1ccc2nc(-c3ccco3)c(-c3ccco3)nc2c1)N1CCOCC1	-18	-8	-11	77*	-4	48*	21
Cc1ccc(N(C(=O)CCl)C(C(=O)NC2CCCCC2)c2cccnc2)cc1C (configuration not stated)	-5	14	4	.	0	99*	92*	GSTO1 recomb ABPP=71
COCCCN(C(=O)c1cc(C)oc1C)c1c(N)n(CC(C)C)c(=O)[nH]c1=O	-5	-1	6	-7	.	.	.
COC(=O)CCC(=O)OC1(C)C(=O)C2=COC(c3ccc(OC)cc3)=CC2=C(Br)C1=O (configuration not stated)	-7	23	3	1	10	20	.
COC(=O)C1=C(C)N(Cc2ccccc2)C(=NCc2cc(OC)c(OC)c(OC)c2)N[C@H]1c1ccccc1	1	-10	2	8	-1	5	.
c1csc(C2Nc3cccc4cccc(c34)N2)c1	-6	-5	-2	18	-1	44*	21
O=C(NNC(=O)C(Cl)Cl)c1cnn(-c2ccccc2)c1C(F)(F)F	-6	12	0	2	18	49*	29
CC(OC(=O)c1ccc([N+](=O)[O-])s1)C(=O)Nc1ncc(Cl)cc1Cl (configuration not stated)	14	-6	7	34	-4	46*	10

Source: PubChem (several laboratories)
